This is an account of results in ChEMBL document CHEMBL2434878, “Synthesis and antimycobacterial activity of analogues of the bioactive natural products sampangine and cleistopholine” (Eur J Med Chem, 2013).

This experiment relates to Mycobacterium tuberculosis variant bovis. Kind of experiment: Antimicrobial activity against Mycobacterium bovis AN5 expressing luciferase reporter gene assessed as growth inhibition after 6 days by luminometry. Type of experiment: functional. The following applies: AN5, 144 h. In outline:
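Other mycobacteria (M. avium ssp. avium ATCC 15769, ssp. paratuberculosis ATCC 19698, M. bovis AN5) were grown in 7H9 with 10% OADC and 0.2% glycerol; M. bovis had 0.05% Tween 80 in place of glycerol, and paratuberculosis had mycobactin J (2 mg/ml); all were grown at 39 °C. Serial dilutions were tested by the luciferase luminometry assay and the 50% growth-reduction concentration was read.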

The structures appear in SMILES notation.

A word on the GI50: it is the concentration giving 50% growth inhibition. Turning to `O=C1c2ccccc2C(=O)c2c(O)cc(-c3ccccc3)cc21`, the GI50 came to 800 nM.

On to `COc1ccc(-c2cc(O)c3c(c2)C(=O)c2ccccc2C3=O)cc1`, for which the 50% growth inhibitory concentration (GI50) turned out to be 380 nM.

As for `CN(C)/C=C/c1nc(-c2ccccc2)cc2c1C(=O)c1ccccc1C2=O`, the GI50 came out at 640 nM.

As for `COc1ccc(-c2cc3c(c(/C=C/N(C)C)n2)C(=O)c2ccccc2C3=O)cc1`, the GI50 came out at 470 nM.

Take `CN(C)/C=C/c1nc(-c2ccc(F)cc2)cc2c1C(=O)c1ccccc1C2=O`: the GI50 came to 480 nM.

Take `CN(C)/C=C/c1nc(-c2ccc(Cl)cc2)cc2c1C(=O)c1ccccc1C2=O`: the GI50 is 490 nM.

On to `Cc1ccc(-c2cc3c(c(/C=C/N(C)C)n2)C(=O)c2ccccc2C3=O)cc1`, for which the GI50 turned out to be 580 nM.

As to `O=C1c2ccccc2-c2nccc3nc(-c4ccccc4)cc1c23`, the GI50 was 670 nM.

As for `COc1ccc(-c2cc3c4c(nccc4n2)-c2ccccc2C3=O)cc1`, the GI50 turned out to be 520 nM.

For the compound `O=C1c2ccccc2-c2nccc3nc(-c4ccc(F)cc4)cc1c23`, the GI50 was 670 nM.
